Assay results reported in article PMC11628833 (Acta Pharmaceutica Sinica. B, 2024).

Legend:
[1] = test system: TLR1/2/6; experiment: Specificity test in HEK-Blue TLR-overexpressing cells, TLR1/2/6; type: cell-based, human; details: 5 μM S-1, HEK-Blue TLR cells, TLR-specific agonists
[2] = target: T1, TLR9 (Homo sapiens, UniProt Q9NR96); experiment: Specificity test in HEK-Blue TLR-overexpressing cells, TLR9; type: cell-based; details: 5 μM S-1, HEK-Blue TLR cells, TLR-specific agonist
T1 sequence (Q9NR96 26-1032): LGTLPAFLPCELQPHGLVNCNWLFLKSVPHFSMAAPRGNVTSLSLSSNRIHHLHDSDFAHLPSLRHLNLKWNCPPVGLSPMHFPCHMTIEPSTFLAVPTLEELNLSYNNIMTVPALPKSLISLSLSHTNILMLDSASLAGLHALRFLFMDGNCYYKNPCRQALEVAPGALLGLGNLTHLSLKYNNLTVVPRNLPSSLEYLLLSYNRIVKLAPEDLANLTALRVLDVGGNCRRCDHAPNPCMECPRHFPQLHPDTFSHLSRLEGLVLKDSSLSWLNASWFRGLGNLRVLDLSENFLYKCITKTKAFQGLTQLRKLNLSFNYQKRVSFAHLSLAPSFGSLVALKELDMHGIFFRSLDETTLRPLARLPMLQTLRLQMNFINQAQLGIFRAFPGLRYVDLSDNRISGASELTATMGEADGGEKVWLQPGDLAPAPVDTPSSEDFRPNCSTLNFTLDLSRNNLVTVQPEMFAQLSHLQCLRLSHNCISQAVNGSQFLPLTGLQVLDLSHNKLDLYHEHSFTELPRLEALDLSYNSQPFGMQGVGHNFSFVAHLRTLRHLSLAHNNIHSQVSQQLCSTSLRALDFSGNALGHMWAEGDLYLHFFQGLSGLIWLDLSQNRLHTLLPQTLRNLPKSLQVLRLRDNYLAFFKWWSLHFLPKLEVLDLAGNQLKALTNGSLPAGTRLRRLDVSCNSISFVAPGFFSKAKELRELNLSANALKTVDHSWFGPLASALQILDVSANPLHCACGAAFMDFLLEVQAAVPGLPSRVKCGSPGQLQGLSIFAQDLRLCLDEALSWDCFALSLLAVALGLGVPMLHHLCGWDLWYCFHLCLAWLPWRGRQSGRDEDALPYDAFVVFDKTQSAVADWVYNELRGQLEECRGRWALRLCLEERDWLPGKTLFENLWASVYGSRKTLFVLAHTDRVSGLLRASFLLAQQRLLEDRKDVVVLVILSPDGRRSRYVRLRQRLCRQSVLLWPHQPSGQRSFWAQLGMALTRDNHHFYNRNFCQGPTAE

[3] = target: T2, human TLR7 (Homo sapiens, UniProt Q9NYK1); experiment: SEAP reporter assay in HEK-Blue hTLR7 cells; type: cell-based
T2 sequence (Q9NYK1 27-1049): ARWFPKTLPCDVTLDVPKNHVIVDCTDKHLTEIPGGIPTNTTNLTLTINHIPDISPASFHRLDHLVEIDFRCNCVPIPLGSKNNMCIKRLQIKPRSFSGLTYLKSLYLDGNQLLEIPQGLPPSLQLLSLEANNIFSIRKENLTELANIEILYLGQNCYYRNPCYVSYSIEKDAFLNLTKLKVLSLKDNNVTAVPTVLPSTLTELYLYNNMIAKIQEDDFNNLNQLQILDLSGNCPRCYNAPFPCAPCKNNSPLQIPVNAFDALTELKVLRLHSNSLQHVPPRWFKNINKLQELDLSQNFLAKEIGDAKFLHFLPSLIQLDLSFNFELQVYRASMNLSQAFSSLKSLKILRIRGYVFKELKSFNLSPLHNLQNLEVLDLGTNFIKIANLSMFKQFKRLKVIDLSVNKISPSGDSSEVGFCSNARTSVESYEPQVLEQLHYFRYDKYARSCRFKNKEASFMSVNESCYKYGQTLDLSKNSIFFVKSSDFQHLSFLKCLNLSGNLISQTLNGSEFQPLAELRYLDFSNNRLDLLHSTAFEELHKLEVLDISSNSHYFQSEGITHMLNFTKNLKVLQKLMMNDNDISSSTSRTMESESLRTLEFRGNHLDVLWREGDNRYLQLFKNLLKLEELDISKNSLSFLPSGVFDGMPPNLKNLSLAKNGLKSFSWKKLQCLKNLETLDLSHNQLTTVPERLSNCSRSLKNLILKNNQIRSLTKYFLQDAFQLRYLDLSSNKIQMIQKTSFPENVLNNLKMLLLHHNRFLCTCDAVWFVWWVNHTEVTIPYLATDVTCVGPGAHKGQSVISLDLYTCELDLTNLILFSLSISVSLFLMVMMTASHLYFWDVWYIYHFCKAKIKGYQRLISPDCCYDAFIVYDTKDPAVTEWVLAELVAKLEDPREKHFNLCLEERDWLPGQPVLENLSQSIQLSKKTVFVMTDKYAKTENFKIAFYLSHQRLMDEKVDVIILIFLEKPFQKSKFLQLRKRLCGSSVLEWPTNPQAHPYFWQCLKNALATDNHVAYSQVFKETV
How it was run: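 HEK-Blue hTLR7 cells (stable human TLR7 with SEAP reporter) were plated at 5 × 10^5 cells/mL in DMEM with 10% heat-inactivated FBS. They were treated with R848 and varying test compound concentrations at 37 °C for 20–24 h. Medium was mixed with QUANTI-Blue, incubated at 37 °C for about 30 min, and read at 620 nm. R848-only = 100% activation; untreated = 0%.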

[4] = target: TLR4 (Homo sapiens, UniProt O00206); experiment: Specificity test in HEK-Blue TLR-overexpressing cells, TLR4; type: cell-based; details: 5 μM S-1, HEK-Blue TLR cells, TLR-specific agonist
Chain of TLR4 (O00206 24-839): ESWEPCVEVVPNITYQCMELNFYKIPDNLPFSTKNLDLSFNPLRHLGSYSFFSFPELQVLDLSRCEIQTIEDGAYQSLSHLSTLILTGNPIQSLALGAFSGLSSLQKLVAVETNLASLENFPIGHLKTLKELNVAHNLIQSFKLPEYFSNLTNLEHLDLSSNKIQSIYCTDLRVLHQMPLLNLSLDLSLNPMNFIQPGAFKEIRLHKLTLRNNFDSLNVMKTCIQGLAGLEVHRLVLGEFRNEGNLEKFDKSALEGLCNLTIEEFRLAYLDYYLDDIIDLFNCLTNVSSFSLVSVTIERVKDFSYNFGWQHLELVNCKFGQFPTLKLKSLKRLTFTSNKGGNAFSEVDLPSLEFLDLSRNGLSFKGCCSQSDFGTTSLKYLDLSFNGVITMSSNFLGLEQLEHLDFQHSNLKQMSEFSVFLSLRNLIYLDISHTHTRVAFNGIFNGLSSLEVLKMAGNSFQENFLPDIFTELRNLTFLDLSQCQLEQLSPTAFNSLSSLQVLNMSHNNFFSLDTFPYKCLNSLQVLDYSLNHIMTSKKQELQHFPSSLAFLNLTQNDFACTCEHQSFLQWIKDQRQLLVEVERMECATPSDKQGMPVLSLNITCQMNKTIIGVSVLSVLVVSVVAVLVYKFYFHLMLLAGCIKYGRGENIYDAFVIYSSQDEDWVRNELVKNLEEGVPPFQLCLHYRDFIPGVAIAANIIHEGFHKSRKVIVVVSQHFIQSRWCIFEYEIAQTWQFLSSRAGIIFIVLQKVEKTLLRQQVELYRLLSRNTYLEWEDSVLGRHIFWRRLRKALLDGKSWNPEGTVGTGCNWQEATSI
Chain of TLR4 (Q9Y6Y9 17-160 partner limits assumed): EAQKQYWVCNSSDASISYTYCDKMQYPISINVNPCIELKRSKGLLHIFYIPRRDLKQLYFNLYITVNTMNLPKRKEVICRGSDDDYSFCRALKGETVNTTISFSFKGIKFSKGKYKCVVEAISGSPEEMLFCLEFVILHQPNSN

inhibition of TLR9 [2]: no obvious inhibition | IC50 [3]: 790 ± 270 nM | inhibition of TLR4 [4]: no obvious inhibition
Compound: O=C(c1ccc(Cl)cc1)N1CCN(c2ccc([N+](=O)[O-])c3ncccc23)CC1 [Compound S1]
inhibition of TLR1/2/6 [1]: no obvious inhibition
